# What was measured:
# NQO1 [1] = settings: Sprague-Dawley rats; cited from earlier work
# CYP1A1 [2] = type: cell-based, human; settings: MCF-10A cells, compound 20 µM, 24 h; for Increase of CYP1A1 expression: relative to control
# CYP1B1 [3] = type: cell-based, human; settings: MCF-10A cells, compound 20 µM, 24 h; for Induction of CYP1B1 expression: relative to control
# [4] = type: in vivo; settings: ACI rats after GG or GI 2 g/kg/day gavage + EB for 4 days
# Procedure, shortened: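 Female ACI rats (n=6/group) got extracts 2 g/kg/day by gavage plus sc EB 1 mg/kg/day for 4 days. Serum, liver and mammary homogenates (70% aqueous methanol, 0.1% formic acid) were spiked with naringenin internal standard and protein-precipitated with ice-cold ACN. Supernatant was dried, taken up in 20% ACN and analysed by UHPLC-MS/MS, negative ESI, SRM. Extracts were run at 10 μg/mL in 50% methanol.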
# NQO1 [5] = settings: previous in vitro studies; cited from earlier work
# [6] = test system: estrogen oxidative metabolism; settings: MCF-10A cells; cited from earlier work
# [7] = test system: NAD(P)H quinone oxidoreductase (NQO1); test: NQO1 activity in mammary gland of ACI rats; type: in vivo; settings: 4 days
# Procedure, shortened: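 Female ACI rats (n=6/group) were dosed 4 days: EB 1 mg/kg/day sc, alone or with the test compound at 80 mg/kg/day sc or extracts at 2 g/kg/day by gavage. Sesame oil or corn oil/PEG was the vehicle. Frozen mammary tissue was homogenized; NQO1 activity was read at 610 nm in clear supernatant (30 µg protein). Results are fold induction relative to control; mean ± SEM.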
# [8] = test system: estrogen oxidative metabolism (2-MeOE1); test: 2-MeOE1 in serum by LC-MS/MS; type: in vivo; settings: ACI rats, 4 days, co-administered with EB 1 mg/kg/day; GG, GI 2 g/kg/day, LicA 80 mg/kg/day
# E2/E1 levels = E2/E1 levels in serum by LC-MS/MS; type: in vivo; settings: ACI rats, 4 days, co-administered with EB
# CYP1A1 [9] = test: CYP1A1 mRNA expression in mammary tissue, RT-qPCR; type: in vivo; settings: ACI rats, 4 days
# Procedure, shortened: (§1)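 Female ACI rats (5 weeks old, acclimated 1 week, phytoestrogen-free AIN-76A diet, n=6/group) received sc EB 1 mg/kg/day, sc test compound 80 mg/kg/day or gavaged extracts 2 g/kg/day for 4 days. Vehicles were sesame oil sc, or 50% corn oil with 50% PEG/H2O by gavage. Rats were killed day 5; mammary mRNA was measured by TaqMan RT-qPCR with ACTB probe; mean ± SEM, ANOVA/Dunnett or t-test.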
# CYP1B1 [10] = test: CYP1B1 mRNA expression in mammary tissue, RT-qPCR; type: in vivo; settings: ACI rats, 4 days
# Procedure, shortened: as §1
# [11] = LicA metabolites in serum, liver and mammary gland, UHPLC-MS/MS; type: in vivo; settings: ACI rats, sc administration of LicA
# Procedure, shortened: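 ACI rats got the test compound sc at 80 mg/kg/day with EB 1 mg/kg/day sc for 4 days and were killed day 5. Serum, and liver or mammary homogenates in 70% aqueous methanol with 0.1% formic acid, were spiked with naringenin. They were precipitated with ice-cold ACN (15 min, 13000 x g, 4 °C), dried under nitrogen and reconstituted in 20% ACN. Metabolites were profiled by UHPLC-MS/MS on C18.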
# P450 3A4 [12] = settings: HepG2 cells; cited from earlier work
# XRE-luciferase reporter = settings: HepG2 cells; cited from earlier work
# P450 1A2 = settings: cited from earlier work
# P450 3A4 [13] = settings: cited from earlier work
# CYP1A1 [14] = settings: female Sprague-Dawley rats; cited from earlier work
# NQO1 [15] = settings: cited from earlier work
# NQO1 [16] = settings: Sprague-Dawley rats; cited from earlier work; remark: listed apart in the source
# [17] = test system: NAD(P)H quinone oxidoreductase (NQO1); test: NQO1 activity in liver tissue of ACI rats; type: in vivo; settings: EB 1 mg/kg/day sc, 4 days, vs vehicle
# [18] = with EB, GG, GI 2 g/kg/day, LicA 80 mg/kg/day
structure (smiles),measurement,setting,value
O=c1cc(-c2ccc(Br)cc2)oc2ccccc12 [4’bromoflavone],NQO1 induction in liver tissues,NQO1 [1],significant NQO1 induction
"O=C1C[C@@H](c2ccc(O)cc2)Oc2cc(O)ccc21 [LigF, liquiritigenin]",Increase of CYP1A1 expression,CYP1A1 [2],did not affect
same,Induction of CYP1B1 expression,CYP1B1 [3],2 fold
same,Presence in liver and mammary tissues (qualitative),[4],available
same,Effect on NQO1 activity in vitro,NQO1 [5],no effect
same,Effect on estrogen oxidative metabolism,[6],no effect
"C=CC(C)(C)c1cc(/C=C/C(=O)c2ccc(O)cc2)c(OC)cc1O [LicA, licochalcone A]",Induction of NQO1 activity in mammary tissue,"[7]; co-treatment with EB, GG, GI 2 g/kg/day, LicA 80 mg/kg/day",No induction
same,"Reduction of 2-MeOE1 in serum, of the EB treatment group",[8],~70%
same,Effect on E2/E1 levels in serum,E2/E1 levels,only slightly influenced
same,Upregulation of CYP1A1 in mammary tissue compared to the EB treatment group,CYP1A1 [9]; [18],no statistical difference
same,Down-regulation of CYP1B1 expression in mammary tissue compared to the EB treatment group,CYP1B1 [10]; [18],no statistical difference
same,"CYP1A1 expression, fold lower than basal levels",CYP1A1 [2],34 fold
same,"CYP1B1 expression, fold lower than basal levels",CYP1B1 [3],10 fold
same,Presence in liver and mammary tissues (qualitative),[4],available
same,GSH conjugate in the liver,[11],major metabolite
same,GSH conjugate in the serum and mammary tissues,[11],minor metabolite
same,"Main metabolism in serum, liver and mammary tissues",[11],glucuronidation reactions dominated
same,Sulfation in mammary tissue,[11],not detectable
same,Sulfation in serum and liver,[11],minor
same,P450 3A4 gene expression,P450 3A4 [12],decreased
same,XRE-luciferase reporter activity,XRE-luciferase reporter,inhibited
same,Effect on estrogen oxidative metabolism,[6],inhibited
same,Inhibition of P450 1A2 activity,P450 1A2,moderately inhibited
same,Inhibition of P450 3A4 activity,P450 3A4 [13],moderately inhibited
"O=C(/C=C/c1ccc(O)cc1)c1ccc(O)cc1O [LigC, isoliquiritigenin]",Increase of CYP1A1 expression,CYP1A1 [2],4 fold
same,Induction of CYP1B1 expression,CYP1B1 [3],2.5 fold
same,Presence in liver and mammary tissues (qualitative),[4],available
same,Increase of CYP1A1 levels in mammary tissues,CYP1A1 [14],6.84 fold
same,Induction of NQO1 activity in in vivo models,NQO1 [15],didn’t induce
same,Effect on estrogen oxidative metabolism,[6],increase
same,Inhibition of P450 1A2 activity,P450 1A2,weakly
same,Inhibition of P450 3A4 activity,P450 3A4 [13],weakly
CC1(C)C=Cc2c(ccc3c2OC[C@@H](c2ccc(O)cc2O)C3)O1 [glabridin],Presence in liver and mammary tissues (qualitative),[4],not detected
same,Inhibition of P450 1A2 activity,P450 1A2,weakly
same,Inhibition of P450 3A4 activity,P450 3A4 [13],weakly
COc1cc(O)c(CC=C(C)C)c(O)c1C(=O)/C=C/c1ccc(O)cc1 [xanthohumol],NQO1 induction in the mammary gland,NQO1 [16],no NQO1 induction
same,NQO1 induction in liver tissues,NQO1 [1],significant NQO1 induction
"C[C@]12CC[C@@H]3c4ccc(OC(=O)c5ccccc5)cc4CC[C@H]3[C@@H]1CC[C@@H]2O [EB, estradiol benzoate, reference compound]",Effect of EB alone on NQO1 activity in liver tissue,[17],did not affect the NQO1 activity significantly
same,Effect of EB on NQO1 activity in the mammary gland,"[7]; EB 1 mg/kg/day, vs vehicle",slightly reduced
same,"CYP1A1 expression in mammary tissue, fold lower than the vehicle control group",CYP1A1 [9]; EB 1 mg/kg/day,3 fold
same,"CYP1B1 expression in mammary tissue, fold lower than the vehicle control group",CYP1B1 [10]; EB 1 mg/kg/day,5 fold

# Source: paper PMC6435032 (Cancer prevention research (Philadelphia, Pa.), 2018)
